In ChEMBL document CHEMBL5370639, “Structure-Based Lead Optimization of Enterovirus D68 2A Protease Inhibitors” (J Med Chem, 2023):
pEC50, pIC50: −log10 of the molar value.

Legend:
enterovirus D68 = test: Antiviral activity against enterovirus D68 US/MO/14-18947 infected in human RD cells assessed as reduction in virus induced cytopathic effect by neutral red staining based CPE assay; assay type: functional, organism-based; details: Enterovirus D, US/MO/14-18947, RD
How it was run: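 RD cells seeded overnight to ~90% confluency, washed with PBS containing Mg/Ca, infected with virus in DMEM/2% FBS/30 mM MgCl2 for at least 1 h at 33 °C, then compound added. Cells stained with 66 μg/mL neutral red for 2 h; uptake read at 540 nm. EC50 from dose-response fit; mean ± SD of two independent experiments, three repeats each.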

[1] = Cytotoxicity against human RD cells assessed as reduction in cell viability by neutral red staining based CPE assay; assay type: toxicity; details: RD cells
How it was run: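 Uninfected RD cells, grown overnight to ~90% confluency, treated with compound under otherwise the same handling as the antiviral assay. Viability by neutral red uptake (66 μg/mL, 2 h, absorbance 540 nm). CC50 from best-fit dose-response curve; mean ± SD of two independent experiments, three repeats each.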

[2] = Inhibition of Enterovirus D68 US/KY/14-18953 2A protease expressed in Escherichia coli BL21(DE3) using Dabcyl-KIRIVNT/GPGEGGE-Edans as substrate incubated for 2 hrs by FRET assay

Row | Compound | pEC50 (enterovirus D68) | CC50 [1] [nM] | pIC50 [2]
1 | CC(C)(C)[C@H](NC(=O)CC12CC3CC(CC(C3)C1)C2)C(=O)N1C[C@@H]2CCC[C@@H]2[C@H]1C(=O)N[C@H](C(=O)C(N)=O)C1CCCCC1 | 6.85 | > 150000 | 6.72
2 | CCC[C@H](NC(=O)[C@@H]1[C@H]2CCC[C@H]2CN1C(=O)[C@@H](NC(=O)CC1C2CC3CC(C2)CC1C3)C(C)(C)C)C(=O)C(=O)NC1CC1 (some centres not stated) | 6.74 | > 150000 | 6.92
3 | CCC[C@@H](C#N)NC(=O)[C@@H]1[C@H]2CCC[C@H]2CN1C(=O)[C@@H](NC(=O)CC12CC3CC(CC(C3)C1)C2)C(C)(C)C | 5.41 | > 150000 | 5.88
4 | CC(C)(C)[C@H](NC(=O)NC12CC3CC(CC(C3)C1)C2)C(=O)N1C[C@@H]2CCC[C@@H]2[C@H]1C(=O)N[C@@H](Cc1ccc(F)cc1)C(=O)C(=O)NC1CC1 | 6.46 | 21300 | 6.80
5 | CC(C)(C)[C@H](NC(=O)CC12CC3CC(CC(C3)C1)C2)C(=O)N1C[C@@H]2CCC[C@@H]2[C@H]1C(=O)N[C@@H](CC1CC1)C(=O)C(=O)NC1CC1 | 6.64 | 34900 | 6.85
6 | CC(C)[C@H](NC(=O)[C@@H]1[C@H]2CCC[C@H]2CN1C(=O)[C@@H](NC(=O)CC12CC3CC(CC(C3)C1)C2)C(C)(C)C)C(=O)C(=O)NC1CC1 | 6.80 | > 150000 | 7.05
7 | CCC[C@H](NC(=O)[C@H](CC1CCCCC1)NC(=O)[C@@H](NC(=O)CC12CC3CC(CC(C3)C1)C2)C(C)(C)C)C(=O)C(=O)NC1CC1 | < 6.54 | 290 | 
8 | CC(C)(C)[C@H](NC(=O)CC12CC3CC(CC(C3)C1)C2)C(=O)N1C[C@@H]2CCC[C@@H]2[C@H]1C(=O)NC1(C(=O)C(=O)NC2CC2)CCC1 | 5.49 | > 150000 | 5.32
9 | CCC[C@H](NC(=O)[C@@H]1[C@H]2CCC[C@H]2CN1C(=O)[C@@H](NC(=O)NC12CC3CC(CC(C3)C1)C2)C(C)(C)C)C(=O)C(=O)NC1CC1 | 6.15 | 42200 | 6.80
10 | CC(C)(C)[C@H](NC(=O)CC12CC3CC(CC(C3)C1)C2)C(=O)N1C[C@@H]2CCC[C@@H]2[C@H]1C(=O)N[C@H](C(=O)C(=O)NC1CC1)c1ccccc1 | 6.24 | 35800 | 6.64
11 | CCC[C@H](NC(=O)[C@@H]1[C@H]2CCC[C@H]2CN1C(=O)OCc1ccccc1)C(=O)C(=O)NC1CC1 | 4.59 | > 150000 | 5.36
12 | CCC[C@H](NC(=O)[C@@H]1[C@H]2CCC[C@H]2CN1C(=O)[C@@H](NC(=O)Cc1ccccc1)C(C)(C)C)C(=O)C(=O)NC1CC1 | 5.71 | > 150000 | 6.60
13 | CC(C)(C)[C@H](NC(=O)CC12CC3CC(CC(C3)C1)C2)C(=O)N1C[C@@H]2CCC[C@@H]2[C@H]1C(=O)N[C@@H](Cc1c[nH]c2ccccc12)C(=O)C(=O)NC1CC1 | 6.55 | > 150000 | 6.74
14 | CCC[C@H](NC(=O)[C@@H]1[C@H]2CCC[C@H]2CN1C(=O)[C@@H](NC(=O)[C@@H](NC(=O)OCc1ccccc1)C1CCCCC1)C(C)(C)C)C(=O)C(=O)NC1CC1 | 6.08 | > 150000 | 6.44
15 | CC(C)(C)[C@H](NC(=O)CC12CC3CC(CC(C3)C1)C2)C(=O)N1C[C@@H]2CCC[C@@H]2[C@H]1C(=O)N[C@@H](Cc1ccc(F)cc1)C(=O)c1nc2ccccc2s1 | < 4.52 | > 150000 | < 4.70
16 | COC[C@H](NC(=O)[C@@H]1[C@H]2CCC[C@H]2CN1C(=O)[C@@H](NC(=O)CC12CC3CC(CC(C3)C1)C2)C(C)(C)C)C(=O)C(=O)NC1CC1 | 5.64 | 23200 | 6.92

Row | Compound | pEC50 (enterovirus D68) | CC50 [1] [nM] | pIC50 [2]
17 | CCC[C@H](NC(=O)[C@@H]1[C@H]2CCC[C@H]2CN1C(=O)[C@@H](NC(C)=O)C(C)(C)C)C(=O)C(=O)NC1CC1 | 5.33 | > 150000 | 6.03
18 | CCC[C@H](NC(=O)[C@@H]1[C@H]2CCC[C@H]2CN1C(=O)[C@@H](NC(=O)CC1CCCC1)C(C)(C)C)C(=O)C(=O)NC1CC1 | 6.15 | > 150000 | 7.00
19 | CCC[C@H](NC(=O)[C@@H]1[C@H]2CCC[C@H]2CN1C(=O)[C@@H](NC(=O)NC(C)(C)C)C(C)(C)C)C(=O)C(=O)NC1CC1 |  |  | 5.94
20 | CCC[C@H](NC(=O)[C@@H]1[C@H]2CCC[C@H]2CN1C(=O)[C@@H](NC(=O)/C=C/c1ccccc1)C(C)(C)C)C(=O)C(=O)NC1CC1 | 5.40 | > 150000 | 6.12
21 | CC(C)(C)[C@H](NC(=O)CC12CC3CC(CC(C3)C1)C2)C(=O)N1C[C@@H]2CCC[C@@H]2[C@H]1C(=O)N[C@@H](Cc1ccsc1)C(=O)C(=O)NC1CC1 | 6.62 | 28200 | 6.92
22 | CCC[C@H](NC(=O)[C@@H]1[C@H]2CCC[C@H]2CN1C(=O)[C@@H](NC(=O)CC12CC3CC(CC(O)(C3)C1)C2)C(C)(C)C)C(=O)C(=O)NC1CC1 | 5.73 | > 150000 | 6.40
23 | CC(C)(C)[C@H](NC(=O)CC12CC3CC(CC(C3)C1)C2)C(=O)N1C[C@@H]2CCC[C@@H]2[C@H]1C(=O)N[C@H](C(=O)C(=O)NC1CC1)c1ccc(F)cc1 | 6.11 | 24100 | 6.46
24 | CC(C)(C)[C@H](NC(=O)CC12CC3CC(CC(C3)C1)C2)C(=O)N1C[C@@H]2CCC[C@@H]2[C@H]1C(=O)NC1(C(=O)C(=O)NC2CC2)CCCCC1 | 6.00 | > 150000 | 6.13
25 | CCC[C@H](NC(=O)[C@@H](NC(=O)[C@@H](NC(=O)CC12CC3CC(CC(C3)C1)C2)C(C)(C)C)C1CCCCC1)C(=O)C(=O)NC1CC1 | < 5.74 | 1840 | 
26 | CC(C)(C)[C@H](NC(=O)CC12CC3CC(CC(C3)C1)C2)C(=O)N1C[C@@H]2CCC[C@@H]2[C@H]1C(=O)N[C@@H](Cc1ccc(F)cc1)C(=O)C(=O)NC1CC1 | 6.72 | 14100 | 6.82
27 | CCC[C@H](NC(=O)[C@@H]1[C@H]2CCC[C@H]2CN1C(=O)[C@@H](NC(=O)CC1CCCCC1)C(C)(C)C)C(=O)C(=O)NC1CC1 | 6.42 | > 150000 | 7.05
28 | CC(C)C[C@H](NC(=O)[C@@H]1[C@H]2CCC[C@H]2CN1C(=O)[C@@H](NC(=O)CC12CC3CC(CC(C3)C1)C2)C(C)(C)C)C(=O)C(=O)NC1CC1 | 6.59 | 26300 | 6.59
29 | CCC[C@H](NC(=O)[C@@H]1[C@H]2CCC[C@H]2CN1C(=O)[C@@H](NC(=O)CC1CCC(F)(F)CC1)C(C)(C)C)C(=O)C(=O)NC1CC1 | 6.12 | > 50000 | 6.85
30 | CC(C)(C)[C@H](NC(=O)[C@@H]1[C@H]2CCC[C@H]2CN1C(=O)[C@@H](NC(=O)CC12CC3CC(CC(C3)C1)C2)C(C)(C)C)C(=O)C(=O)NC1CC1 | < 4.52 | > 150000 | < 4.70
31 | CC(C)(C)Oc1ccc(C[C@H](NC(=O)[C@@H]2[C@H]3CCC[C@H]3CN2C(=O)[C@@H](NC(=O)CC23CC4CC(CC(C4)C2)C3)C(C)(C)C)C(=O)C(=O)NC2CC2)cc1 | 5.76 | 9790 | 6.74
32 | CCC[C@H](NC(=O)[C@@H]1[C@H]2CCC[C@H]2CN1C(=O)[C@@H](NC(=O)OCc1ccccc1)C(C)(C)C)C(=O)C(=O)NC1CC1 | 5.54 | > 150000 | 6.12
